Source: PubChem (several laboratories)
Only some compounds are listed: those with a hit (about 1.9% of all), similar ones and a draw of the others.
pCIP destab: p/CIP-EGFP fusion destabilizers, primary screen, fluorescence, F442A cells; Q05BA5; 16 h; decrease of EGFP signal, % at 10 µM; actives 0.01% (n = 290,000); AID 1984, 2009;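 active = EGFP signal decrease of at least 30% at 10 µM or well 3 SD below plate mean, unless failing retest; inactive = the rest, including hits failing retest or dose response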
Dynein transport: inhibitors of GR-EGFP nuclear translocation, primary screen, dynein cargo transport inhibitor project, imaging, high-content, 3617.4 mouse cells | test concentration mostly 20 µM; stimulated with dexamethasone, 1 µM; stronger effect = lower value | z-score, hits read low | AID 1381, 2008 | actives 0.47% (n = 220,000);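 active = plate z-score of nuclear minus cytoplasmic receptor signal below a set negative limit, without overly bright fluorescence or cell loss, cut at about -3.5 in these data, passing the limit was not always enough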;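 note: z-score of nuclear minus cytoplasmic ring GR-EGFP intensity difference per well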
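Buffer or medium: tet-free, stripped-serum medium; reagent: dexamethasone at 1.0 µM final, 30 min; incubation: 48 h induction, 1 h compound, 30 min dex at 37 °C; measured by: formaldehyde fixation, Hoechst nuclear stain, 10x automated fluorescence imaging; read-out: nuclear-to-cytoplasmic GR-EGFP distribution per well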
NCF1 inh: p47phox/p22phox peptide binding inhibitors, primary screen, biochemical, uHTS, NADPH oxidase regulatory subunit | fluorescence polarization, 2 h | AID 1274, 2008 | actives 0.53% (n = 220,000) | inhibition, % at 24.7 µM | Neutrophil cytosol factor 1 (Homo sapiens), P14598;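 active = inhibition above about 30%, limit read from the data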
Target sequence (P14598 whole entry, looked up): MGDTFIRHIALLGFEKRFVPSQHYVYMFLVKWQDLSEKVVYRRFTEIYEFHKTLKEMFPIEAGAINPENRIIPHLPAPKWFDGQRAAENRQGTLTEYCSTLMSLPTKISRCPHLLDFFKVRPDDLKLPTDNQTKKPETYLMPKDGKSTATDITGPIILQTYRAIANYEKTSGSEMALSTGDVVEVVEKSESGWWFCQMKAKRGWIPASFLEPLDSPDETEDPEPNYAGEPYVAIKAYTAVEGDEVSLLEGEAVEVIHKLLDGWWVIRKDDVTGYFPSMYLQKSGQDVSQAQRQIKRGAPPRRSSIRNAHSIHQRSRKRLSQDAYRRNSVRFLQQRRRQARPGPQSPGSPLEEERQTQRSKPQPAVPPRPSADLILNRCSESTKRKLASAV
RAM network inh: inhibitors of the yeast RAM network, primary screen, dse1pr::URA3 reporter, 5-FOA selection; S. cerevisiae dse1pr::URA3 reporter, 5-FOA growth OD615, 2 d; analog-sensitive cbk1-as2 kinase mutant strain; inhibition, % at 50 µM; actives 1.8% (n = 190,000); AID 868, 2007;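 active = inhibition above a set limit, 3 SD over mean compound inhibition, cut at about 8.4% in these data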;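 note: inhibition rescues growth on 5-FOA so higher OD means more RAM inhibition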
RAM 5-FOA: 5-FOA growth of efflux-deficient control yeast, dose response, counter-screen for RAM network inhibitor project, S. cerevisiae, OD615; max inhibition, %; shares compounds with RAM network inh; 1,200 tested, under 10 active; S. cerevisiae efflux-deficient reporter strain, 5-FOA growth OD615, 2 days; call rule not given here
A number is an active result; - = inactive; . = no result given.

SMILES | pCIP destab | Dynein transport | NCF1 inh | RAM network inh | RAM 5-FOA
N#Cc1nc(Cc2cccc3ccccc23)oc1NCc1ccc(F)cc1 | - | - | - | 15 | -
COCC1CCN(C(=O)c2cc(COc3ccc(-n4cncn4)cc3)on2)C1 (stereo not drawn) | - | . | . | . | .
N=c1n(Cc2ccc(Cl)cc2)c2ccccc2n1CC(O)COc1ccccc1 (stereo not drawn) | - | - | - | - | .
Cc1ccc(C2=NN(Cc3nnc(-c4ccccc4)o3)C(=O)SC2)cc1 | - | - | - | 12 | -
CN(C)c1ccnc2sc3c(SCc4ccc(Cl)cc4)ncnc3c12 | - | - | - | 19 | -
CC1=C(C(=O)Nc2cccc(C(=O)N3CCC(C(N)=O)CC3)c2)SCCO1 | - | . | . | . | .
CCOc1cccc(C2/C(=C(/O)c3ccc4c(c3)CC(C)O4)C(=O)C(=O)N2CCCn2ccnc2)c1 (stereo not drawn) | - | . | . | . | .
COc1ccc(OCC(=O)NCCCCCCNC(=O)COc2ccc(OC)cc2)cc1 | - | . | . | . | .
CCOC(=O)c1sc(-c2ccc(OC)cc2)cc1NC(C)=O | - | - | - | 18 | -
CCN1/C(=C/C=C/C=C/c2sc3ccccc3[n+]2CC)Sc2ccccc21 | - | - | - | 22 | -
COc1ccc(C2C(C#N)=C(N)Oc3cc(N)ccc32)cc1 (stereo not drawn) | - | . | . | . | .
COc1ccc(C(=O)OCC(=O)c2ccc(C3CCCCC3)cc2)cc1 | - | - | - | 11 | -
Cc1ccc(O)c(C(=O)/C=C/c2ccc3c(c2)OCCCO3)c1 | - | - | - | 12 | -
CCCn1nnc(NC(=O)c2ccc(-c3cccc(Cl)c3)o2)n1 | - | - | - | - | .
OC(COCC(F)(F)C(F)(F)C(F)(F)C(F)F)Cn1c2ccc(Cl)cc2c2cc(Cl)ccc21 (stereo not drawn) | - | - | - | 18 | -
C=CCn1c(COc2ccc3c(c2)CCCC3)nnc1SCC(=O)Nc1cccc(SC)c1 | - | - | - | 15 | -
Cc1ccc(CSc2nnc(-c3ccc4c(c3)OCO4)o2)cc1 | - | - | - | 15 | -
Cc1cc(/C=C(/C#N)c2cccc(Cl)c2)c(C)n1C | - | - | - | 17 | -
CC(=O)N1CC(=O)N(c2ccccc2)C1=O | - | . | . | . | .
Cc1cccc(NC(=O)CSc2nc3ccccc3c3nc(CCc4c(C)n[nH]c4C)nn23)c1 | - | - | - | - | .
COc1ccc(C(=O)NCC(=O)Nc2ccc(-c3ccccc3)cc2)cc1 | - | . | . | . | .
Cc1ccc([N+](=O)[O-])cc1NC(=O)c1ccccc1 | - | - | - | - | .
Cc1ccc(/C=N/NC(=O)c2ccco2)s1 | - | - | - | - | .
O=C(O)CCN1CCN(S(=O)(=O)c2ccc3ccccc3c2)CC1 | - | . | . | . | .
COc1ccc(OCC(=O)Nc2cccc(NC(=O)c3ccco3)c2)cc1 | - | - | - | - | .
SMILES | pCIP destab | Dynein transport | NCF1 inh | RAM network inh | RAM 5-FOA
Cn1c(NCCCO)nc2c1c(=O)n(Cc1ccccc1F)c(=O)n2C | - | - | - | - | .
Cc1oc2ccc(OC(=O)c3cccs3)cc2c1C(=O)OC(C)C | - | - | - | 14 | -
Cc1ccc(S(=O)(=O)N2CCC(C)CC2)cc1[N+](=O)[O-] | - | - | - | 23 | -
CCOC(=O)Cn1c(C)nc2ccccc21 | - | - | - | - | .
CCNS(=O)(=O)c1ccc(NC(=O)c2ccc(Cn3cc([N+](=O)[O-])cn3)o2)cc1 | - | - | - | - | .
CC(C)N(Cc1nc(-c2ccc(Cl)cc2)no1)C(=O)/C=C/c1ccccc1 | - | - | - | 12 | -
CCn1cc(C(=O)OCC(=O)c2ccccc2)c(=O)c2ccc(C)nc21 | - | - | - | 18 | -
COc1ccc(CNc2oc(-c3cccc4ccccc34)nc2C#N)cc1 | - | - | - | 15 | -
COc1ccc(NC(=O)C(Sc2nnc3ccccn23)c2ccccc2)cc1Cl (stereo not drawn) | - | - | - | - | .
CCc1c(C2(O)CCCCC2)[nH]c2ccc(C(F)(F)F)cc12 | - | . | . | . | .
CCOC(=O)C1CCN(C(=O)c2ccccc2NS(=O)(=O)c2ccccc2)CC1 | - | . | . | . | .
O=C(CSc1nc2ccccc2c(=O)n1-c1ccccc1)N1CCCc2ccccc21 | - | - | - | - | .
COc1cccc(NC(=O)CSc2nnc(COc3ccc4c(c3)CCCC4)o2)c1 | - | - | - | 12 | -
c1ccc(-c2nnc(-c3ccccc3)o2)cc1 | - | - | - | - | .
COc1ccccc1OCC(=O)Nc1ccc(-c2nnc(-c3ccco3)o2)cc1 | - | - | - | 12 | -
CN(C)c1nc(SCCOC(=O)COc2ccc(Cl)cc2Cl)nc(N(C)C)n1 | - | - | - | 12 | -
COc1ccc(C(=O)O)cc1S(=O)(=O)Nc1cccc(C(F)(F)F)c1 | - | - | - | - | .
COC(=O)c1ccc(NC(=O)CSc2nnc(COc3ccc4c(c3)CCCC4)o2)cc1 | - | - | - | - | .
O=C(O)c1ccc(Cl)c(S(=O)(=O)Nc2cccc(C(=O)Nc3cccc(C(F)(F)F)c3)c2)c1 | - | - | - | 12 | -
CCn1cc(C(=O)OCC(=O)c2ccc(Cl)cc2)c(=O)c2ccc(C)nc21 | - | - | - | - | .
CCOC(=O)c1cccc(NC(=O)CSc2nnc(COc3ccccc3C)o2)c1 | - | - | - | 12 | -
COc1ccc(CNC(=O)C/C(C)=N/NC(=O)c2ccc(OC)cc2OC)cc1 | - | . | . | . | .
CCN(CC)S(=O)(=O)c1ccc(N/N=C(\C)c2ccc3c(c2)OCO3)c([N+](=O)[O-])c1 | - | - | - | - | .
C=C(C)C1CC=C(C)/C(=N\NC(=S)Nc2ccc(C)cc2)C1 (stereo not drawn) | - | - | - | 17 | -
CCCCn1c(SCc2nc3ccccc3s2)nc2ccccc2c1=O | - | - | - | 13 | -
SMILES | pCIP destab | Dynein transport | NCF1 inh | RAM network inh | RAM 5-FOA
Cc1cc(OCC(=O)NCC2CCC(C(=O)O)CC2)c2c(C)c(C)c(=O)oc2c1 (stereo not drawn) | - | . | . | . | .
Clc1nssc1=Nc1ccccc1 | - | - | - | - | .
COc1cccc(N/C(SCc2ccccc2F)=C(/C#N)C(=O)NCc2cccs2)c1 | - | - | - | 16 | -
CN(CC(=O)NCc1ccc(F)cc1)CC(=O)Nc1ccc(Cl)c(C(F)(F)F)c1 | - | . | . | . | .
COc1ccccc1/C=C(/C(=O)OCC(N)=O)c1ccccc1 | - | - | - | - | .
O=C(/C=C/c1ccc(Cl)cc1Cl)NCCSCc1ccccc1 | - | - | - | 16 | -
Cc1cc(C(C)(C)C)oc1C(=O)N(CC(=O)NC1CCCC1)Cc1ccccc1 | - | . | - | - | .
Cc1ccc(N(C(=O)c2cnccn2)C(C(=O)NC2CCCCC2)c2ccc(O)cc2)cc1 (stereo not drawn) | - | - | - | - | .
S=C(c1ccc(-c2cc(Cl)ccc2Cl)o1)N1CCCCC1 | - | - | - | 12 | -
O=C(O)c1nn(CC(=O)N2CCN(S(=O)(=O)c3ccc(Cl)cc3)CC2)c(=O)c2ccccc12 | - | - | - | . | .
Cc1ccc(NC(=O)Cc2ccc(Cl)c(Cl)c2)cc1S(=O)(=O)N(C)C | - | - | - | 12 | -
O=c1c2ccccc2c(C=Nc2ccc(Cl)cn2)c(O)n1-c1cc(Cl)ccc1N1CCOCC1 | - | - | - | - | .
